Results: ChEMBL document CHEMBL4406821, “Novel dual inhibitors targeting CDK4 and VEGFR2 synergistically suppressed cancer progression and angiogenesis” (Eur J Med Chem, 2019)
Activity calls are given as the source filed them. No cut-off for these calls is given here.

Legend:
[1] = target: MAP kinase-interacting serine/threonine-protein kinase 2 (Homo sapiens) (UniProt Q9HBH9); experiment: Inhibition of recombinant human full length MNK2 at 1 uM using myelin basic protein as substrate incubated for 40 mins in presence of [gamma-33P]-ATP by scintillation counting method relative to control
MAP kinase-interacting serine/threonine-protein kinase 2 (Homo sapiens), sequence (Q9HBH9 whole entry, looked up): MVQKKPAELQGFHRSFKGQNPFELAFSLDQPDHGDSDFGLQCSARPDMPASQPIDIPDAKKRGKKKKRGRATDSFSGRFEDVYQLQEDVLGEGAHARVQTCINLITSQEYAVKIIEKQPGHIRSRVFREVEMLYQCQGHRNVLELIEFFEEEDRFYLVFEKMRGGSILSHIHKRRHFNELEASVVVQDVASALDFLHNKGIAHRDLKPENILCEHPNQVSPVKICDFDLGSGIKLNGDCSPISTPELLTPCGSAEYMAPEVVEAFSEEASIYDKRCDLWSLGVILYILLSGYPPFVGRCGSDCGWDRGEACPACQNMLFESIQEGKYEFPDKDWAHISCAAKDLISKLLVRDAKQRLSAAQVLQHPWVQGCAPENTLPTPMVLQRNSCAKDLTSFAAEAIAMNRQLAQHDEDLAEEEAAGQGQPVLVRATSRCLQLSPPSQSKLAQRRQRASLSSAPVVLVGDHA

[2] = target: Wee1-like protein kinase (Homo sapiens) (UniProt P30291); experiment: Inhibition of recombinant human WEE1 (214 to end residues) at 1 uM using LSNLYHQGKFLQTFCGSPLYRRR as substrate incubated for 40 mins in presence of [gamma-33P]-ATP by scintillation counting method relative to control
[3] = target: TGF-beta receptor type-1 (Homo sapiens) (UniProt P36897); experiment: Inhibition of recombinant human TGFBR1 (200 to end residues) at 1 uM using casein as substrate incubated for 40 mins in presence of [gamma-33P]-ATP by scintillation counting method relative to control
TGF-beta receptor type-1 (Homo sapiens), sequence (P36897 whole entry): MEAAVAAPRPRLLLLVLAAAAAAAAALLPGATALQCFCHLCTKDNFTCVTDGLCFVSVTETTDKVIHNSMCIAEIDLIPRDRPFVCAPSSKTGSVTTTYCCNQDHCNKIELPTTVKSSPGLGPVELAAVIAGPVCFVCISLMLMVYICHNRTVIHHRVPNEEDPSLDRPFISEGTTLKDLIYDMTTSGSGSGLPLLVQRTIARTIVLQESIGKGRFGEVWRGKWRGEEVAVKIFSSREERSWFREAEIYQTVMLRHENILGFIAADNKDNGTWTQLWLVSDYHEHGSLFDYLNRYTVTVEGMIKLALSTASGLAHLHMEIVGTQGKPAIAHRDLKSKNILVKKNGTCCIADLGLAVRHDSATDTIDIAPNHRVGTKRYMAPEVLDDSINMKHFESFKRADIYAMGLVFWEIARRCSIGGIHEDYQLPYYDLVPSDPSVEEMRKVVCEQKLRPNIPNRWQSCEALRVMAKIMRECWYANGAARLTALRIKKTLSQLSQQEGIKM

[4] = tested on: HeLa; experiment: Inhibition of colony formation in human HeLa cells at 40 to 80 nM incubated for 5 days by crystal violet staining based light microscopy; format: functional, cell-based
In short: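 4 × 10^3 cells per well were cultured with graded concentrations for 5 days. Cells were then fixed with 20% methanol, stained with 0.5% crystal violet and photographed by light microscopy.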

[5] = target: Serine/threonine-protein kinase SIK1 (Homo sapiens) (UniProt P57059); experiment: Inhibition of recombinant human SIK (1 to 281 residues) at 1 uM using AMARAASAAALARRR as substrate incubated for 40 mins in presence of [gamma-33P]-ATP by scintillation counting method relative to control
Serine/threonine-protein kinase SIK1 (Homo sapiens), sequence (P57059 whole entry, the tested form may be a part): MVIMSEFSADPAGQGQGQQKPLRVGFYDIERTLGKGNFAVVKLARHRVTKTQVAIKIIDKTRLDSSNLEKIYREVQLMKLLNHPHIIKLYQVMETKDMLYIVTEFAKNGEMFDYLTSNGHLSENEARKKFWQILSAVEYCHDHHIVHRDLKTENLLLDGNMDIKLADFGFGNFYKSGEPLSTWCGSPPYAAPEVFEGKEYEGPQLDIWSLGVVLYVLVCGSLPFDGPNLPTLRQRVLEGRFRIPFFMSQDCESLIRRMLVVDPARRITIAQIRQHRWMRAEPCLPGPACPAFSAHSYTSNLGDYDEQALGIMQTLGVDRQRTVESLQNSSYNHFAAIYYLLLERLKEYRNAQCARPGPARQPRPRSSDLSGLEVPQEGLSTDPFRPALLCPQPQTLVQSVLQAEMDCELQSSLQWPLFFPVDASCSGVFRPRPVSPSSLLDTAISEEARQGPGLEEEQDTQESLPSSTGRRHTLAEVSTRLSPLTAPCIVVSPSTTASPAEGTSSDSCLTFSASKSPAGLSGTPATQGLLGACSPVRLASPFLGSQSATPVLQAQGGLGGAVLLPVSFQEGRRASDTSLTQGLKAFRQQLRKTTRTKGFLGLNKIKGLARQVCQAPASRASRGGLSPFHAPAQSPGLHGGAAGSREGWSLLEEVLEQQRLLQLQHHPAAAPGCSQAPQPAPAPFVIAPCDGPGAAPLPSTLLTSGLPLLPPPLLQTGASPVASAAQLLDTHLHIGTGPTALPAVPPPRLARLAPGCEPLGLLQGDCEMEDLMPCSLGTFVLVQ

[6] = target: Eukaryotic translation initiation factor 2-alpha kinase 3 (Homo sapiens) (UniProt Q9NZJ5); experiment: Inhibition of recombinant human PEK (536 to end residues) at 1 uM using RSRSRSRSRSRSRSR as substrate incubated for 40 mins in presence of [gamma-33P]-ATP by scintillation counting method relative to control
[7] = target: Ribosomal protein S6 kinase alpha-4 (Homo sapiens) (UniProt O75676); experiment: Inhibition of recombinant human MSK2 (2 to end residues) at 1 uM using GRPRTSSFAEGKK as substrate incubated for 40 mins in presence of [gamma-33P]-ATP by scintillation counting method relative to control
[8] = target: Calcium/calmodulin-dependent protein kinase type 1 (Homo sapiens) (UniProt Q14012); experiment: Inhibition of recombinant human CAMKIalpha (2 to end residues) at 1 uM using […] as substrate incubated for 40 mins in presence of [gamma-33P]-ATP by scintillation counting method relative to control
Calcium/calmodulin-dependent protein kinase type 1 (Homo sapiens), sequence (Q14012 whole entry, looked up): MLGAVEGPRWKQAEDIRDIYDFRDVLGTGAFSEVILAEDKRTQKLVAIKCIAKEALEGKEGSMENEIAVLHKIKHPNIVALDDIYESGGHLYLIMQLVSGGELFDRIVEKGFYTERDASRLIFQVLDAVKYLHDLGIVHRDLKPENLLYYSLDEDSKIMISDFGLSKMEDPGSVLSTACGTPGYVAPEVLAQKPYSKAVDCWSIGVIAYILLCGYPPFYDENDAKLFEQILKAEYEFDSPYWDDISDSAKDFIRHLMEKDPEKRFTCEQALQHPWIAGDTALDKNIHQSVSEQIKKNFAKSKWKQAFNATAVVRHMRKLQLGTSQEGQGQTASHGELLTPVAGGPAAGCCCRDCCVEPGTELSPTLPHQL
In short: (§1)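 Tested at a single 1 uM in an outsourced commercial kinase-profiling panel, read as percent inhibition. Each value is the mean of two independent experiments.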

[9] = target: Serine/threonine-protein kinase BRSK2 (Homo sapiens) (UniProt Q8IWQ3); experiment: Inhibition of recombinant human BRSK2 (2 to end residues) at 1 uM using KKLNRTLSFAEPG as substrate incubated for 40 mins in presence of [gamma-33P]-ATP by scintillation counting method relative to control
In short: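 Kinase panel profiling at 1 μM performed by Eurofins KinaseProfiler; percent inhibition reported as mean of two independent experiments.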

[10] = target: Mitogen-activated protein kinase kinase kinase 2 (Homo sapiens) (UniProt Q9Y2U5); experiment: Inhibition of recombinant human full length MEKK2 at 1 uM using myelin basic protein as substrate incubated for 40 mins in presence of [gamma-33P]-ATP by scintillation counting method relative to control
Mitogen-activated protein kinase kinase kinase 2 (Homo sapiens), sequence (Q9Y2U5 whole entry): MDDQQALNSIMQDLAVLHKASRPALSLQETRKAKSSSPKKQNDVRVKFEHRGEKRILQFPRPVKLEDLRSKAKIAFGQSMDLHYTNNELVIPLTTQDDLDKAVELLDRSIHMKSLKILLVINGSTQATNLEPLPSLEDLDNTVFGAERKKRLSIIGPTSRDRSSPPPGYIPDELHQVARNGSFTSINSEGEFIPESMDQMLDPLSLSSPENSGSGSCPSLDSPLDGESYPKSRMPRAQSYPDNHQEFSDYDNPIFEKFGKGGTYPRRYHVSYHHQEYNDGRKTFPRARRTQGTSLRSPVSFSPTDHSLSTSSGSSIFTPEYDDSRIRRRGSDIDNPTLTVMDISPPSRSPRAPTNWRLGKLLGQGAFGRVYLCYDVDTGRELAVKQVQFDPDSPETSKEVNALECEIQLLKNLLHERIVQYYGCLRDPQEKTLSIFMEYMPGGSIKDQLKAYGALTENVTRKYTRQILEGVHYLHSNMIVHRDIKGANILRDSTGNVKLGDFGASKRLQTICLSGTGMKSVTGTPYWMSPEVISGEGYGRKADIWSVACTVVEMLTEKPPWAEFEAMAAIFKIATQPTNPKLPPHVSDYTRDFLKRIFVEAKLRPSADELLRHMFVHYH

[11] = target: Serine/threonine-protein kinase 32C (Homo sapiens) (UniProt Q86UX6); experiment: Inhibition of recombinant human full length STK32C at 1 uM using casein as substrate incubated for 40 mins in presence of [gamma-33P]-ATP by scintillation counting method relative to control
[12] = tested on: SiHa; experiment: Induction of cell cycle arrest in human SiHa cells assessed as decrease in cell accumulation in S phase at 40 to 80 nM incubated for 36 hrs by propidium iodide staining based flow cytometry; format: functional
In short: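 Cells were treated with graded concentrations for 36 h, then fixed overnight in 70% ice-cold ethanol at 4°C and resuspended in PBS. Staining used 50 µg/ml PI plus 5 µg/ml RNase at 37°C for 30 min. DNA content was analysed by FACS to give G0/G1, S and G2/M fractions.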

[13] = target: Tyrosine-protein kinase BTK (Homo sapiens) (UniProt Q06187); experiment: Inhibition of recombinant full length human BTK at 1 uM using LSNLYHQGKFLQT as substrate incubated for 40 mins in presence of [gamma-33P]-ATP by scintillation counting method relative to control; in short: as §1
Tyrosine-protein kinase BTK (Homo sapiens), sequence (Q06187 whole entry): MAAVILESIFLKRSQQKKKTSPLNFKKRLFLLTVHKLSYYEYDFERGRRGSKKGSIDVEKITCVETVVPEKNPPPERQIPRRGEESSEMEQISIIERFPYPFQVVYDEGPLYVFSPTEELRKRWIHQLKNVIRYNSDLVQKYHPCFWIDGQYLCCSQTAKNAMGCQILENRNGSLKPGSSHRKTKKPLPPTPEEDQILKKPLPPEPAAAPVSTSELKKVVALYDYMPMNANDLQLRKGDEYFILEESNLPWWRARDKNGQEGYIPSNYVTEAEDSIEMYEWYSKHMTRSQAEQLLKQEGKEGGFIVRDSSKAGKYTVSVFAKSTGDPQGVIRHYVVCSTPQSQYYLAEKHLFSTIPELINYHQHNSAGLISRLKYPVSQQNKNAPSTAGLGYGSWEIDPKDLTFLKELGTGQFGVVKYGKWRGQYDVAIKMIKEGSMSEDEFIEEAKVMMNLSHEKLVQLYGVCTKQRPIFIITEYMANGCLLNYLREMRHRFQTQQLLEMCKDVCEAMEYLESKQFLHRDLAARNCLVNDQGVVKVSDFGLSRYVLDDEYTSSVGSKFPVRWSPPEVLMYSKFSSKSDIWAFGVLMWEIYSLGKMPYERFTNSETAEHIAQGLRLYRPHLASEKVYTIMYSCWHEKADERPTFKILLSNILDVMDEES

[14] = tested on: T47D; experiment: Inhibition of colony formation in human T47D cells at 20 to 40 nM incubated for 5 days by crystal violet staining based light microscopy; format: functional, cell-based
In short: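 MDA-MB-231, T-47D, SiHa and HeLa cells seeded at 4×10^3/well and cultured with varying concentrations of drug or vehicle for 5 days. Fixed in 20% methanol, stained with 0.5% crystal violet, photographed under light microscopy. DMEM (T-47D) with 10% FBS, 37°C, 5% CO2.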

[15] = target: Serine/threonine-protein kinase MARK1 (Homo sapiens) (UniProt Q9P0L2); experiment: Inhibition of recombinant human MARK1 (2 to end residues) at 1 uM using KKKVSRSGLYRSPSMPENLNRPR as substrate incubated for 40 mins in presence of [gamma-33P]-ATP by scintillation counting method relative to control
Serine/threonine-protein kinase MARK1 (Homo sapiens), sequence (Q9P0L2 whole entry, looked up, the tested form may be a part): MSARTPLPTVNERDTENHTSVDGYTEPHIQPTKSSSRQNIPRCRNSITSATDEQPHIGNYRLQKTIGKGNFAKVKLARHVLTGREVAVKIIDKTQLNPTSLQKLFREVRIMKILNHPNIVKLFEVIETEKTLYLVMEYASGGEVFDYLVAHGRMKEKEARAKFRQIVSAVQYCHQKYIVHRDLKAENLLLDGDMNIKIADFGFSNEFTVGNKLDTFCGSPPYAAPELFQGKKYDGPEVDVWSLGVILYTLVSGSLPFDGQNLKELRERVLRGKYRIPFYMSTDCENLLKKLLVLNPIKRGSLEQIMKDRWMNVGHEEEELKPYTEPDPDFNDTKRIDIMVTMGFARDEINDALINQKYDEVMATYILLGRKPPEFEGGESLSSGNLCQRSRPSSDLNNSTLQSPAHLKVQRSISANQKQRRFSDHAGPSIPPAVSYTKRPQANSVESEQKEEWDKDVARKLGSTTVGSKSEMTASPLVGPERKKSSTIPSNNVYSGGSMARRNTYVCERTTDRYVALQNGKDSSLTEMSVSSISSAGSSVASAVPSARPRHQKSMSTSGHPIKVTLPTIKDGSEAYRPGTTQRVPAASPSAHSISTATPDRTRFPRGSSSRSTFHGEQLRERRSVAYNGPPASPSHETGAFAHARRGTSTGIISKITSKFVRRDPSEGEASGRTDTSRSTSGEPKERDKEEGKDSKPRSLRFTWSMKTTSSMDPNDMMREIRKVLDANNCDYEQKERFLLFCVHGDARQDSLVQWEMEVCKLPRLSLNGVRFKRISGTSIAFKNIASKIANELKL

[16] = target: LIM domain kinase 2 (Homo sapiens) (UniProt P53671); experiment: Inhibition of recombinant human LIMK2 at 1 uM incubated for 40 mins in presence of [gamma-33P]-ATP by scintillation counting method relative to control
[17] = target: Tau-tubulin kinase 1 (Homo sapiens) (UniProt Q5TCY1); experiment: Inhibition of recombinant human TTBK1 (1 to 479 residues) at 1 uM using casein as substrate incubated for 40 mins in presence of [gamma-33P]-ATP by scintillation counting method relative to control; in short: as §1
[18] = target: Receptor-interacting serine/threonine-protein kinase 2 (Homo sapiens) (UniProt O43353); experiment: Inhibition of recombinant human RIPK2 (1 to 299 residues) at 1 uM using myelin basic protein as substrate incubated for 40 mins in presence of [gamma-33P]-ATP by scintillation counting method relative to control
Receptor-interacting serine/threonine-protein kinase 2 (Homo sapiens), sequence (O43353 whole entry, the tested form may be a part): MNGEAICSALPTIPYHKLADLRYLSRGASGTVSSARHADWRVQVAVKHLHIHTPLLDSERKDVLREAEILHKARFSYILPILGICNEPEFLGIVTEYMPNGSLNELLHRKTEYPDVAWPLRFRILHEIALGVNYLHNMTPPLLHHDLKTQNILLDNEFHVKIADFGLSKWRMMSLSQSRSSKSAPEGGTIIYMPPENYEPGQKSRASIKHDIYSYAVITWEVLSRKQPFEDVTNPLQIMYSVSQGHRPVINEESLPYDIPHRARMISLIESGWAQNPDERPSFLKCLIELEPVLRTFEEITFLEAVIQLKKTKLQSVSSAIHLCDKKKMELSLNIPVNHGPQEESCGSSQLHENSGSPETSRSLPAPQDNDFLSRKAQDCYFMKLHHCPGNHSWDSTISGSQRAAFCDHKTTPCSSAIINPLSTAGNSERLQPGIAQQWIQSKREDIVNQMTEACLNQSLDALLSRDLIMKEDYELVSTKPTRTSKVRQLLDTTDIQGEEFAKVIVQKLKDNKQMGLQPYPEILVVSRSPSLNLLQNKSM

[19] = target: Serine/threonine-protein kinase TAO3 (Homo sapiens) (UniProt Q9H2K8); experiment: Inhibition of recombinant human TAO3 (1 to 411 residues) at 1 uM using myelin basic protein as substrate incubated for 40 mins in presence of [gamma-33P]-ATP by scintillation counting method relative to control
[20] = target: Protein-tyrosine kinase 2-beta (Homo sapiens) (UniProt Q14289); experiment: Inhibition of recombinant human full length PYK2 at 1 uM using poly(Glu, Tyr) 4:1 as substrate incubated for 40 mins in presence of [gamma-33P]-ATP by scintillation counting method relative to control
[21] = target: Serine/threonine-protein kinase WNK1 (Homo sapiens) (UniProt Q9H4A3); experiment: Inhibition of recombinant human WNK1 (1 to 491 residues) at 1 uM using myelin basic protein as substrate incubated for 40 mins in presence of [gamma-33P]-ATP by scintillation counting method relative to control; in short: as §1

Cc1ccc(NC(=O)C2(C(=O)Nc3ccc(Nc4ncc(F)c(-c5cc(F)c6nc(C)n(C(C)C)c6c5)n4)cc3)CC2)cc1
inhibition [1]: 10% | inhibition [2]: 5% | inhibition [3]: 6% | inhibition [4]: Active | inhibition [5]: 21% | inhibition [6]: 2% | inhibition [7]: 78% | inhibition [8]: 0% | inhibition [9]: 54% | inhibition [10]: 79% | inhibition [11]: 5% | Activity [12]: Active | inhibition [13]: 0% | inhibition [14]: Active | inhibition [15]: 74% | inhibition [16]: 42% | inhibition [17]: 0% | inhibition [18]: 46% | inhibition [19]: 2% | inhibition [20]: 73% | inhibition [21]: 0%
